Data from ChEMBL document CHEMBL5376013, “Design, synthesis and biological evaluation of novel morpholinopyrimidine-5-carbonitrile derivatives as dual PI3K/mTOR inhibitors” (RSC Med Chem, 2024).

Assays:
Format in all cases: functional
Details in all cases: read-out: GI
CCRF-CEM = assay: Antitumor activity against human CCRF-CEM cells assessed as growth inhibition at 10 uM relative to control
How it was run: (§1)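 After drug addition, plates were incubated 48 h at 37 °C under 5% CO2. Adherent cells were fixed with cold TCA (10% final, 60 min, 4 °C) and suspension cells with 16% final TCA. Staining used 0.4% SRB in 1% acetic acid, solubilized in 10 mM trizma, read at A515. Percent growth was calculated from time-zero, control and treated absorbances.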

HL-60 = assay: Antitumor activity against human HL-60 cells assessed as growth inhibition at 10 uM relative to control; how it was run: as §1
K562 = assay: Antitumor activity against human K562 cells assessed as growth inhibition at 10 uM relative to control; how it was run: as §1
MOLT-4 = assay: Antitumor activity against human MOLT-4 cells assessed as growth inhibition at 10 uM relative to control; how it was run: as §1
RPMI-8226 = assay: Antitumor activity against human RPMI-8226 cells assessed as growth inhibition at 10 uM relative to control; how it was run: as §1
SR = assay: Antitumor activity against human SR cells assessed as growth inhibition at 10 uM relative to control
How it was run: (§2)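 Drug exposure 48 h at 37 °C, 5% CO2. Adherent cells fixed with cold TCA (10% final), suspension cells with TCA (16% final). Stained with 0.4% SRB in 1% acetic acid, dissolved in 10 mM Tris, A515. Growth relative to time-zero and untreated control.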

A549 = assay: Antitumor activity against human A549 cells assessed as growth inhibition at 10 uM relative to control; how it was run: as §1
HOP-62 = assay: Antitumor activity against human HOP-62 cells assessed as growth inhibition at 10 uM relative to control; how it was run: as §1
HOP-92 = assay: Antitumor activity against human HOP-92 cells assessed as growth inhibition at 10 uM relative to control; how it was run: as §1
NCI-H226 = assay: Antitumor activity against human NCI-H226 cells assessed as growth inhibition at 10 uM relative to control; how it was run: as §1
NCI-H23 = assay: Antitumor activity against human NCI-H23 cells assessed as growth inhibition at 10 uM relative to control; how it was run: as §1
NCI-H522 = assay: Antitumor activity against human NCI-H522 cells assessed as growth inhibition at 10 uM relative to control; how it was run: as §1
COLO 205 = assay: Antitumor activity against human COLO 205 cells assessed as growth inhibition at 10 uM relative to control; how it was run: as §1
HCT-116 = assay: Antitumor activity against human HCT-116 cells assessed as growth inhibition at 10 uM relative to control; how it was run: as §1
HCT-15 = assay: Antitumor activity against human HCT-15 cells assessed as growth inhibition at 10 uM relative to control; how it was run: as §1
HT-29 = assay: Antitumor activity against human HT-29 cells assessed as growth inhibition at 10 uM relative to control; how it was run: as §1
SW-620 = assay: Antitumor activity against human SW-620 cells assessed as growth inhibition at 10 uM relative to control; how it was run: as §2
SF-268 = assay: Antitumor activity against human SF-268 cells assessed as growth inhibition at 10 uM relative to control; how it was run: as §1
SF-295 = assay: Antitumor activity against human SF-295 cells assessed as growth inhibition at 10 uM relative to control; how it was run: as §1
SF-539 = assay: Antitumor activity against human SF-539 cells assessed as growth inhibition at 10 uM relative to control; how it was run: as §1
SNB-75 = assay: Antitumor activity against human SNB-75 cells assessed as growth inhibition at 10 uM relative to control; how it was run: as §2
U-251 = assay: Antitumor activity against human U-251 cells assessed as growth inhibition at 10 uM relative to control; how it was run: as §2
LOX IMVI = assay: Antitumor activity against human LOX IMVI cells assessed as growth inhibition at 10 uM relative to control; how it was run: as §1
Malme-3M = assay: Antitumor activity against human Malme-3M cells assessed as growth inhibition at 10 uM relative to control; how it was run: as §1
MDA-MB-435 = assay: Antitumor activity against human MDA-MB-435 cells assessed as growth inhibition at 10 uM relative to control; how it was run: as §1
SK-MEL-2 = assay: Antitumor activity against human SK-MEL-2 cells assessed as growth inhibition at 10 uM relative to control; how it was run: as §1
SK-MEL-5 = assay: Antitumor activity against human SK-MEL-5 cells assessed as growth inhibition at 10 uM relative to control; how it was run: as §2
UACC-62 = assay: Antitumor activity against human UACC-62 cells assessed as growth inhibition at 10 uM relative to control; how it was run: as §2
IGROV-1 = assay: Antitumor activity against human IGROV-1 cells assessed as growth inhibition at 10 uM relative to control; how it was run: as §1
OVCAR-8 = assay: Antitumor activity against human OVCAR-8 cells assessed as growth inhibition at 10 uM relative to control; how it was run: as §1
NCI/ADR-RES = assay: Antitumor activity against human NCI-ADR-RES cells assessed as growth inhibition at 10 uM relative to control; how it was run: as §1
SK-OV-3 = assay: Antitumor activity against human SK-OV-3 cells assessed as growth inhibition at 10 uM relative to control; how it was run: as §2
786-0 = assay: Antitumor activity against human 786-0 cells assessed as growth inhibition at 10 uM relative to control; how it was run: as §1
A498 = assay: Antitumor activity against human A498 cells assessed as growth inhibition at 10 uM relative to control; how it was run: as §1
ACHN = assay: Antitumor activity against human ACHN cells assessed as growth inhibition at 10 uM relative to control; how it was run: as §1
CAKI-1 = assay: Antitumor activity against human CAKI-1 cells assessed as growth inhibition at 10 uM relative to control; how it was run: as §1
RXF 393 = assay: Antitumor activity against human RXF 393 cells assessed as growth inhibition at 10 uM relative to control; how it was run: as §1
SN12C = assay: Antitumor activity against human SN12C cells assessed as growth inhibition at 10 uM relative to control; how it was run: as §2
TK-10 = assay: Antitumor activity against human TK-10 cells assessed as growth inhibition at 10 uM relative to control; how it was run: as §2
UO-31 = assay: Antitumor activity against human UO-31 cells assessed as growth inhibition at 10 uM relative to control; how it was run: as §2
DU-145 = assay: Antitumor activity against human DU-145 cells assessed as growth inhibition at 10 uM relative to control; how it was run: as §1
MCF7 = assay: Antitumor activity against human MCF7 cells assessed as growth inhibition at 10 uM relative to control; how it was run: as §1
MDA-MB-231 = assay: Antitumor activity against human MDA-MB-231 cells assessed as growth inhibition at 10 uM relative to control; how it was run: as §1
Hs-578T = assay: Antitumor activity against human Hs-578T cells assessed as growth inhibition at 10 uM relative to control; how it was run: as §1
T47D = assay: Antitumor activity against human T47D cells assessed as growth inhibition at 10 uM relative to control; how it was run: as §2
MDA-MB-468 = assay: Antitumor activity against human MDA-MB-468 cells assessed as growth inhibition at 10 uM relative to control; how it was run: as §1

In the case of `N#Cc1c(-c2ccc(Cl)cc2)nc(N2NC(=O)CC2=N)nc1N1CCOCC1`, the inhibition of growth at 10 µM (CCRF-CEM) is reported as < 1%, the inhibition of growth at 10 µM (HL-60) is reported as < 1% and the inhibition of growth at 10 µM (K562) is reported as < 1%. For the same compound, the inhibition of growth at 10 µM (MOLT-4) was < 1%, the inhibition of growth at 10 µM (RPMI-8226) was < 1% and the inhibition of growth at 10 µM (SR) was < 1%. For the same compound, the inhibition of growth at 10 µM (A549) was < 1%, the inhibition of growth at 10 µM (HOP-62) was < 1% and the inhibition of growth at 10 µM (HOP-92) was 12.6%. The inhibition of growth at 10 µM (NCI-H226) was < 1%, the inhibition of growth at 10 µM (NCI-H23) was < 1% and the inhibition of growth at 10 µM (NCI-H522) was 13.6%. For the same compound, the inhibition of growth at 10 µM (COLO 205) was < 1%, the inhibition of growth at 10 µM (HCT-116) was < 1% and the inhibition of growth at 10 µM (HCT-15) was < 1%. For the same compound, the inhibition of growth at 10 µM (HT-29) was < 1%, the inhibition of growth at 10 µM (SW-620) was < 1% and the inhibition of growth at 10 µM (SF-268) was < 1%. For the same compound, the inhibition of growth at 10 µM (SF-295) was < 1%, the inhibition of growth at 10 µM (SF-539) was < 1% and the inhibition of growth at 10 µM (SNB-75) was 24.3%. For the same compound, the inhibition of growth at 10 µM (U-251) was < 1%, the inhibition of growth at 10 µM (LOX IMVI) was < 1% and the inhibition of growth at 10 µM (Malme-3M) was 58%. For the same compound, the inhibition of growth at 10 µM (MDA-MB-435) was < 1%, the inhibition of growth at 10 µM (SK-MEL-2) was < 1% and the inhibition of growth at 10 µM (SK-MEL-5) was < 1%. The inhibition of growth at 10 µM (UACC-62) was 86.2%, the inhibition of growth at 10 µM (IGROV-1) was < 1% and the inhibition of growth at 10 µM (OVCAR-8) was < 1%. For the same compound, the inhibition of growth at 10 µM (NCI/ADR-RES) was < 1%, the inhibition of growth at 10 µM (SK-OV-3) was < 1% and the inhibition of growth at 10 µM (786-0) was < 1%. For the same compound, the inhibition of growth at 10 µM (A498) was 34.3%, the inhibition of growth at 10 µM (ACHN) was < 1% and the inhibition of growth at 10 µM (CAKI-1) was < 1%. The inhibition of growth at 10 µM (RXF 393) was < 1%, the inhibition of growth at 10 µM (SN12C) was < 1% and the inhibition of growth at 10 µM (TK-10) was < 1%. The inhibition of growth at 10 µM (UO-31) was 24.6%, the inhibition of growth at 10 µM (DU-145) was < 1% and the inhibition of growth at 10 µM (MCF7) was 1%. The inhibition of growth at 10 µM (MDA-MB-231) was < 1%, the inhibition of growth at 10 µM (Hs-578T) was < 1% and the inhibition of growth at 10 µM (T47D) was < 1%. For the same compound, the inhibition of growth at 10 µM (MDA-MB-468) was < 1%.
